This is a sample that favours compounds with a hit; in the whole collection about 3% have one here.
aDG glyco up = increases alpha dystroglycan glycosylation; hit rate 0.22% among 360,000; Pro5-aDG cells, alpha-DG glycosylation AlphaScreen (IIH6); 0% Pro5, 100% B10-LARGE cell signal; activation, % at 10 µM;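 active = activation of at least 8% versus controls, or a plate z-score of at least 8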;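 also: Pro5 are CHO cells carrying HIG-tagged alpha-DG that lacks glycosylation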
NPR2 activator = GC-B (human) receptor activation | HEK293-GC-B cells, CNP EC30, cGMP TR-FRET; 0% at EC30 CNP, 100% saturating CNP | hit rate 0.11% among 370,000 | activation, % at 10 µM | P20594 | AID 1920062;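 active = activation at 10 µM reaching about 35% in either raw or pattern-adjusted values, limit read from the data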
Target sequence (P20594 whole entry, looked up): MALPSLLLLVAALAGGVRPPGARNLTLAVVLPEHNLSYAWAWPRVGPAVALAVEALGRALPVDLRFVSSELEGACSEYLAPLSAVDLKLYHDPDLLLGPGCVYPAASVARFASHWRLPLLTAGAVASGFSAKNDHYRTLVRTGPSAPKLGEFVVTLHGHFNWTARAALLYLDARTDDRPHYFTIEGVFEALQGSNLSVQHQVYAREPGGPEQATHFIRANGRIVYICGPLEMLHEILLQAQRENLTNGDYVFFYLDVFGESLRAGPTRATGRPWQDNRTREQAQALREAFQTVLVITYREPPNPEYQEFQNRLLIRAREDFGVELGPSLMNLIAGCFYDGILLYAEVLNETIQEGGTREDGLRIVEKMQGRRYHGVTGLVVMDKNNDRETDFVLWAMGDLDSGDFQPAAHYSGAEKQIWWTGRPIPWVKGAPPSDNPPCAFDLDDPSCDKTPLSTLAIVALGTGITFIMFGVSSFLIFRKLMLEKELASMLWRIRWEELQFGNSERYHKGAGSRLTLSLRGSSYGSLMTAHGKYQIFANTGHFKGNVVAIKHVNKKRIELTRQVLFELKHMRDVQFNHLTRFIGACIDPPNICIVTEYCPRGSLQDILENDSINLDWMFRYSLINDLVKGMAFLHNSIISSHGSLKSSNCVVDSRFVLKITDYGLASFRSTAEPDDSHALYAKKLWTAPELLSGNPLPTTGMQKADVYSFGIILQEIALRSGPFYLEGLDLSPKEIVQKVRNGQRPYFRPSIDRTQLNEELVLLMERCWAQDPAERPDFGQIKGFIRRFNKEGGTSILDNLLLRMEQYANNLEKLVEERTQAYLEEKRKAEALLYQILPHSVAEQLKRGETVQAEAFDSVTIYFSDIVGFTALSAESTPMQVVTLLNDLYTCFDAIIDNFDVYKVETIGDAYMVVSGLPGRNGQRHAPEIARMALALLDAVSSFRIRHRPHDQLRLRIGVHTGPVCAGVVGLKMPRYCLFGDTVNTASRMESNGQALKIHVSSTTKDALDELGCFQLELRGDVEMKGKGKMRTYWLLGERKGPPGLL
NR3A LBD binder = modulators (binders) of human NR3A ligand-binding domain | AID 1259313 | hit rate 2.5% among 340,000 | NR3A LBD differential scanning fluorimetry, Tm shift; 0% = protein alone, 100% = glycine-bound protein | Tm shift relative to glycine control, % at 25 µM;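 active = melting temperature shift of at least 10% of the positive control shift, at one fixed dose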
Hep lipid drop = hepatic lipid droplet formation modulation. AML12 mouse hepatocytes, oleate lipid droplets, BODIPY imaging. hit rate 0.4% among 240,000. inhibition, % at 6.5 µM;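 active = lipid droplet intensity inhibited by at least 50%, with more than 500 cells counted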
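material = mouse AML12 hepatocyte cell line, fixed after treatment | also added = 100 µM oleic acid challenge | doses = compound at 6.5 µM only | schedule = overnight exposure | technique = Image-based BODIPY and DAPI two-channel analysis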
JMJD2C inh = inhibitors of human GASC-1 (JMJD2C) demethylase. Q9H3R0. AID 2099. hit rate 0.069% among 330,000. GST-JMJD2C(1-420) H3K9me3 demethylation, DELFIA europium. inhibition, % at 2.35 µM;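 active = more than half of a compound's replicate wells show inhibition beyond 50%, single wells judged on their own value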;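 also: signal counts dimethyl H3K9 product captured on neutravidin plate; 0% = median of DMSO wells and 100% = 0.3 times that DMSO median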
NPR1 activator = GC-A (human) enzyme activation | P16066 | HEK293 GC-A cells, cGMP TR-FRET, EC30 ANP; 0% at EC30 ANP, 100% saturating ANP | activation, % at 10 µM | hit rate 0.14% among 370,000 | AID 1671463; in the data active = activation above about 40%
Active calls of the source: *; . = no result given.

SMILES	aDG glyco up	NPR2 activator	NR3A LBD binder	Hep lipid drop	JMJD2C inh	NPR1 activator
CCOC(=O)NC(=O)/C(N=Nc1cc(C)cc(C)c1)=C(\C)O	-0.3	-2.8	1.3	15.6	-3.6	3.5
CC1CCCCC1NC(=O)COC(=O)c1c2c(nc3ccccc13)/C(=C\c1ccco1)CC2 (stereo unspecified)	0.3	1.1	0.5	.	.	-23.1
CCOc1ccc2nc(SCC(=O)c3ccc(C)s3)sc2c1	-0.1	-0.8	-7.0	-11.9	3.5	0.9
COc1cc(C2NCC(c3ccc(Cl)cc3Cl)c3c2[nH]c2ccccc32)cc(OC)c1OC (stereo unspecified)	0.2	-11.3	-0.7	-12.4	0.7	85.6*
Oc1ccc(C[C@H]2CNC(=S)N2CC2CCCN2C[C@H](Cc2ccc(O)cc2)N2C[C@H](Cc3ccccc3)N(CCc3ccccc3)C2=S)cc1 (stereo partly specified)	-0.1	7.5	11.9*	.	.	-0.6
COc1ccc(S(=O)(=O)N2CCCCC2)cc1NC(=O)Cn1cnc2ccccc2c1=O	-0.1	0.0	1.8	.	-2.2	-4.3
Cc1[nH][nH]c(=O)c1C(c1cc([N+](=O)[O-])ccc1O)c1c(C)[nH][nH]c1=O	-0.2	2.0	10.2*	-13.5	10.3	2.5
Cc1cccc(-n2ncc3c2CCCC3NC(=O)c2ccncc2)c1C (stereo unspecified)	1.7	-1.5	.	.	.	1.1
O=C(c1ccc(F)cc1Cl)N1CCC(Oc2cccnc2)CC1	.	0.7	.	.	.	-1.2
Cc1cc(S(=O)(=O)N2CCCC2C(=O)N2CCOCC2)c(C)cc1Cl (stereo unspecified)	0.1	-3.4	58.2*	-6.8	-12.8	1.8
NNC(=O)CSc1ncc(-c2ccccc2)[nH]1	0.8	0.9	-1.0	-12.8	-7.3	3.4
CC1CC(C#N)N(N(C)C)C1=C(C#N)C#N (stereo unspecified)	0.0	6.2	16.9*	-1.0	28.1	-2.3
Cc1ccc(C(C)C)c(OCc2ccc(C(=O)N/N=C/c3ccc(C(=O)O)cc3)cc2)c1	-0.1	-5.3	0.6	-26.1	-9.8	-4.0
Cc1ccc(Nc2cc(C)nc(-c3ccccc3O)n2)cc1	0.2	-7.3	7.2	.	-0.2	9.3
O=C(N/N=C/c1c[nH]c2ccccc12)c1[nH]c2ccc(Br)cc2c1-c1ccccc1	-0.6	4.3	26.7*	23.0	6.8	2.0
CCCC#Cc1ccc(CC[C@H]2O[C@H]3CC[C@@H](CO)O[C@H]3C[C@H]2NC(=O)CN2CCOCC2)cc1	.	4.7	.	.	.	7.4
CC1CC(C)CN(C(=O)COC(=O)CN2C(=O)c3ccccc3C2=O)C1 (stereo unspecified)	-0.2	-0.2	0.2	.	-3.9	-0.5
O=C(CSCC(=O)N1CCCCC1)Nc1nc(-c2ccc(Cl)s2)cs1	-0.5	-1.6	-6.5	.	-1.9	43.4*
Nc1[nH]c2cc([N+](=O)[O-])ccc2c1-c1ccccn1	-0.2	9.2	31.0*	-42.7	-0.8	8.5
CC1Cc2ccccc2N1S(=O)(=O)c1cccc(C(=O)NCCCO)c1 (stereo unspecified)	0.0	-2.7	3.7	.	-22.2	-2.2
Brc1ccc2[nH]c3c(N4CCc5ccccc5C4)ncnc3c2c1	.	.	6.4	-43.5	5.4	.
Cc1c(N=Nc2c(-c3ccc([N+](=O)[O-])cc3)[nH]n(C(N)=S)c2=O)cccc1[N+](=O)[O-]	-0.6	4.7	24.9*	-9.4	.	8.9
O=C(NC1CCCC1)c1nc(-c2c(F)cccc2F)oc1-c1ccccc1	0.0	-0.1	.	.	.	1.7
CCOc1cc(OCC)cc(C(=O)N2CCC[C@H]2C(=O)N2CCC[C@H]2C(=O)NCc2ccccn2)c1	0.0	5.1	.	.	.	2.1
S=C(NCCc1ccc(Cl)cc1)Nc1ccc(Cl)cc1Cl	0.2	-3.7	17.8*	-9.2	-7.9	0.4
SMILES	aDG glyco up	NPR2 activator	NR3A LBD binder	Hep lipid drop	JMJD2C inh	NPR1 activator
COC(=O)N/N=C/c1cccc([N+](=O)[O-])c1	0.0	-1.1	-1.9	9.4	3.6	5.1
COCc1cc(C)nc(OCC(=O)N/N=C/c2ccc(-c3cc([N+](=O)[O-])ccc3C)o2)c1C#N	0.1	-3.5	1.4	-5.6	-1.1	-1.0
Cc1cc(C2N=C(N)Nc3nc4ccccc4n32)c(C)n1-c1ccccc1Cl (stereo unspecified)	-0.4	-3.6	12.1*	.	3.8	-7.6
CCCCOCCCNC(=O)C[C@H]1C[C@@]2(C(=O)OC)C(=C[C@H](C(C)(C)C)O[C@@H]2C)N(Cc2ccccc2)C1=O	.	-8.6	.	.	.	-8.0
Cc1ccc(-c2nnn(CC(=O)N(Cc3ccco3)C(C(=O)NC(C)(C)C)c3ccc(C)o3)n2)o1 (stereo unspecified)	-0.1	-2.2	-4.5	1.0	4.3	-3.6
O=C(CSc1n[nH]c(-c2ccccc2)n1)c1ccc(O)c(O)c1	0.0	-3.8	12.0*	.	2.4	0.3
Cc1ccc(C(C)C)c(OCc2ccc(C(=O)N/N=C/c3ccc(O)cc3O)cc2)c1	1.1	-2.2	26.0*	-31.2	10.3	-10.1
O=C(Nc1ccc(OCC(F)(F)C(F)F)c(C(F)(F)F)c1)c1ccccc1	0.6	1.6	26.9*	.	6.7	4.2
COc1ccc(S(=O)(=O)n2[nH]c(=O)c(CCO)c2C)c([N+](=O)[O-])c1	-0.1	0.0	15.6*	11.9	-1.0	0.2
COC(=O)C1=C(C)N(Cc2ccc(C(F)(F)F)cc2)C(=NCc2cc(OC)c(OC)c(OC)c2)NC1c1cccc(Cl)c1 (stereo unspecified)	.	-3.6	.	.	.	-18.4
COc1ccc(-n2ncc3c(Nc4cccc(C)c4)ncnc32)cc1	0.2	2.1	28.6*	-2.2	-2.1	1.4
O=C(Nc1ccc(OC(F)(F)F)cc1)Oc1ccccc1N1CCOCC1	-0.1	4.6	2.5	32.0	-2.6	2.0
CSC(=S)NN=C(C)c1cccc(C)n1	-0.4	-2.6	15.4*	.	.	-4.2
CCOc1ccc(NC(=O)CN2CCCN(c3ccc(OC)cc3)CC2)cc1	.	-1.6	.	.	.	-1.2
O=S1(=O)c2ccc(N3CCN(Cc4ccccc4F)CC3)cc2Oc2ccccc2CN1Cc1cn(Cc2ccccc2C(F)(F)F)nn1	.	1.3	.	.	.	3.5
Cc1ccccc1NC(=O)c1ccc(N/N=C/c2ccccc2O)c([N+](=O)[O-])c1	-0.4	3.4	-2.5	.	-1.1	-3.5
CCc1c(C)sc(NC(=S)N2CC(C)OC(C)C2)c1C(=O)OC (stereo unspecified)	-0.1	-7.8	13.4*	12.8	-2.4	-9.3
CCOC(=O)/C(C#N)=C/c1ccc(OC(=O)c2ccco2)c(OCC)c1	0.0	-7.3	10.3*	-5.3	-6.6	-5.2
O=c1c(Cl)c(N/N=C/c2ccc(Cl)cc2)cnn1-c1ccccc1	0.1	-1.1	15.8*	10.2	-21.0	0.4
CCOc1ccc(OCCSc2nc3ccccc3o2)cc1	0.2	-3.3	20.9*	-10.3	-3.2	6.9

Bioassay records deposited in PubChem BioAssay by several laboratories.
